Experimental data reported in ChEMBL document CHEMBL4619736, “Direct modifications of the cyclic peptide Polymyxin B leading to analogues with enhanced in vitro antibacterial activity” (Bioorg Med Chem Lett, 2020).
≈ marks a conversion by molar mass, not a printed value. Numbered stars: 1 amine (or outer) side, 2 acyl side, 3 side chain; on linkers, the order of the positions; unused ones are H or OH. Bridge positions count the residues as written; N and C are the ends. Square brackets hold non-standard residues; d marks the D form. Peptide text beside a SMILES is read from it. * marks the point of attachment. X2 = O=C([C@@H](Cc1ccc(-c2ccncc2)cc1)N[*:1])[*:2]; GABA(3R-Bn) = O=C(C[C@H](CN[*:1])Cc1ccccc1)[*:2]; X1 = CC[C@H](C)CCCCC(=O)*; Dab = NCC[C@H](N)C(=O)O; Dap = NC[C@H](N)C(=O)O

How the values were obtained:
Pseudomonas aeruginosa [1] = test: Antibacterial activity against Pseudomonas aeruginosa ATCC 27853 by CLSI based broth microdilution method; type: functional
Outline: (§1)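 Broth microdilution MIC per CLSI guidelines (M07-A9) in cation-adjusted Mueller-Hinton broth; panel of Gram-negative strains including clinical isolates with reduced polymyxin B susceptibility.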

Pseudomonas aeruginosa [2] = test: Antibacterial activity against Pseudomonas aeruginosa IHMA 517175 by CLSI based broth microdilution method; type: functional; outline: as §1
Klebsiella pneumoniae [3] = test: Antibacterial activity against Klebsiella pneumoniae IHMA 652780 by CLSI based broth microdilution method; type: functional; outline: as §1
Acinetobacter baumannii [4] = test: Antibacterial activity against Acinetobacter baumannii NCTC 13424 by CLSI based broth microdilution method; type: functional; outline: as §1
Klebsiella pneumoniae [5] = test: Antibacterial activity against Klebsiella pneumoniae ATCC 4352 by CLSI based broth microdilution method; type: functional; outline: as §1
[6] = Ratio of test compound IC50 to polymyxin B IC50 for cytotoxicity against human HK2 cells incubated for 24 hrs by resazurin blue dye based assay; type: cell-based; settings: HK-2 cells, read-out: Ratio IC50
Outline: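 Confluent monolayers of human proximal tubule epithelial HK-2 cells exposed to compound for 24h at 37°C, 5% CO2; top concentration 1,000 or 3,000 μg/mL, semi-log dilutions, 9 points. Viability read with resazurin blue; log-concentration dose-response fit with bottom constrained to zero gives IC50, expressed relative to polymyxin B IC50 run in the same experiment.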

Escherichia coli [7] = test: Antibacterial activity against Escherichia coli ATCC 25922 by CLSI based broth microdilution method; type: functional; outline: as §1
Escherichia coli [8] = test: Antibacterial activity against Escherichia coli IHMA 940398 by CLSI based broth microdilution method; type: functional; outline: as §1
Acinetobacter baumannii [9] = test: Antibacterial activity against Acinetobacter baumannii IHMA 863866 by CLSI based broth microdilution method; type: functional; outline: as §1

SMILES	MIC (Pseudomonas aeruginosa [1]) [µg/mL]	MIC (Pseudomonas aeruginosa [2]) [µg/mL]	MIC (Klebsiella pneumoniae [3]) [µg/mL]	MIC (Acinetobacter baumannii [4]) [µg/mL]	MIC (Klebsiella pneumoniae [5]) [µg/mL]	MIC (Escherichia coli [7]) [µg/mL]	MIC (Escherichia coli [8]) [µg/mL]	MIC (Acinetobacter baumannii [9]) [µg/mL]	selectivity ratio at 24 h [6]
CC(C)C[C@@H]1NC(=O)[C@@H](CC2CCCCC2)NC(=O)[C@H](CCN)NC(=O)[C@@H](NC(=O)[C@H](CN)NC(=O)[C@@H](NC(=O)C[C@H](CN)Cc2ccccc2)[C@@H](C)O)CCNC(=O)[C@H]([C@@H](C)O)NC(=O)[C@H](CCN)NC(=O)[C@H](CCN)NC1=O	0.25 (≈ 0.221 µM)	4 (≈ 3.54 µM)	4 (≈ 3.54 µM)	0.125 (≈ 0.111 µM)	0.06 (≈ 0.0531 µM)	0.25 (≈ 0.221 µM)	16 (≈ 14.2 µM)	64 (≈ 56.6 µM)	5.2
CC(C)C[C@@H]1NC(=O)[C@@H](CC2CCCCC2)NC(=O)[C@H](CCN)NC(=O)[C@@H](NC(=O)[C@H](CN)NC(=O)[C@@H](NC(=O)C[C@H](CN)C2CCCCC2)[C@@H](C)O)CCNC(=O)[C@H]([C@@H](C)O)NC(=O)[C@H](CCN)NC(=O)[C@H](CCN)NC1=O	0.5 (≈ 0.445 µM)	2 (≈ 1.78 µM)	2 (≈ 1.78 µM)	0.125 (≈ 0.111 µM)	–	0.5 (≈ 0.445 µM)	8 (≈ 7.13 µM)	32 (≈ 28.5 µM)	–
CC(C)C[C@@H]1NC(=O)[C@@H](CC2CCCCC2)NC(=O)[C@H](CCN)NC(=O)[C@@H](NC(=O)[C@H](CCN)NC(=O)[C@@H](NC(=O)C[C@H](CN)Cc2ccccc2)[C@@H](C)O)CCNC(=O)[C@H]([C@@H](C)O)NC(=O)[C@H](CCN)NC(=O)[C@H](CCN)NC1=O	0.25 (≈ 0.218 µM)	8 (≈ 6.99 µM)	4 (≈ 3.5 µM)	0.06 (≈ 0.0524 µM)	–	0.125 (≈ 0.109 µM)	32 (≈ 28 µM)	64 (≈ 55.9 µM)	2.4
CC(C)C[C@@H]1NC(=O)[C@@H](Cc2ccccc2)NC(=O)[C@H](CCN)NC(=O)[C@@H](NC(=O)[C@H](CN)NC(=O)[C@@H](NC(=O)C[C@H](CN)C2CCCCC2)[C@@H](C)O)CCNC(=O)[C@H]([C@@H](C)O)NC(=O)[C@H](CCN)NC(=O)[C@H](CCN)NC1=O	0.06 (≈ 0.0537 µM)	8 (≈ 7.17 µM)	4 (≈ 3.58 µM)	0.25 (≈ 0.224 µM)	0.125 (≈ 0.112 µM)	0.06 (≈ 0.0537 µM)	16 (≈ 14.3 µM)	> 64	6.9
CC[C@H](C)CCCCC(=O)N[C@@H](CCN)C(=O)N[C@H](C(=O)N[C@@H](CCN)C(=O)N[C@H]1CCNC(=O)[C@H]([C@@H](C)O)NC(=O)[C@H](CCN)NC(=O)[C@H](CCN)NC(=O)[C@H](CC(C)C)NC(=O)[C@@H](Cc2ccc(Br)cc2)NC(=O)[C@H](CCN)NC1=O)[C@@H](C)O	0.5 (≈ 0.39 µM)	2 (≈ 1.56 µM)	0.5 (≈ 0.39 µM)	0.5 (≈ 0.39 µM)	0.5 (≈ 0.39 µM)	0.5 (≈ 0.39 µM)	4 (≈ 3.12 µM)	4 (≈ 3.12 µM)	–
CC[C@H](C)CCCCC(=O)N[C@@H](CCN)C(=O)N[C@H](C(=O)N[C@@H](CCN)C(=O)N[C@H]1CCNC(=O)[C@H]([C@@H](C)O)NC(=O)[C@H](CCN)NC(=O)[C@H](CCN)NC(=O)[C@H](CC(C)C)NC(=O)[C@@H](CC2CCCCC2)NC(=O)[C@H](CCN)NC1=O)[C@@H](C)O	1 (≈ 0.827 µM)	4 (≈ 3.31 µM)	1 (≈ 0.827 µM)	0.5 (≈ 0.413 µM)	0.5 (≈ 0.413 µM)	0.5 (≈ 0.413 µM)	8 (≈ 6.61 µM)	32 (≈ 26.5 µM)	–
CC[C@H](C)CCCCC(=O)N[C@@H](CCN)C(=O)N[C@H](C(=O)N[C@@H](CCN)C(=O)N[C@H]1CCNC(=O)[C@H]([C@@H](C)O)NC(=O)[C@H](CCN)NC(=O)[C@H](CCN)NC(=O)[C@H](CC(C)C)NC(=O)[C@@H](Cc2ccc(-c3ccncc3)cc2)NC(=O)[C@H](CCN)NC1=O)[C@@H](C)O (X1-[Dab]T[Dab][Dab][Dab][X2]L[Dab][Dab]T; lactam 4-C)	1 (≈ 0.781 µM)	32 (≈ 25 µM)	–	2 (≈ 1.56 µM)	1 (≈ 0.781 µM)	1 (≈ 0.781 µM)	32 (≈ 25 µM)	–	0.7
CC[C@H](C)CCCCC(=O)N[C@@H](CCN)C(=O)N[C@H](C(=O)N[C@@H](CCN)C(=O)N[C@H]1CCNC(=O)[C@H]([C@@H](C)O)NC(=O)[C@H](CCN)NC(=O)[C@H](CCN)NC(=O)[C@H](CC(C)C)NC(=O)[C@@H](Cc2ccccc2)NC(=O)[C@H](CCN)NC1=O)[C@@H](C)O (X1-[Dab]T[Dab][Dab][Dab][dF]L[Dab][Dab]T; lactam 4-C)	0.5 (≈ 0.415 µM)	8 (≈ 6.65 µM)	4 (≈ 3.32 µM)	0.25 (≈ 0.208 µM)	0.125 (≈ 0.104 µM)	0.25 (≈ 0.208 µM)	16 (≈ 13.3 µM)	32 (≈ 26.6 µM)	1

The next lines start with results.

MIC (Pseudomonas aeruginosa [1]) [µg/mL]	MIC (Pseudomonas aeruginosa [2]) [µg/mL]	MIC (Klebsiella pneumoniae [3]) [µg/mL]	MIC (Acinetobacter baumannii [4]) [µg/mL]	MIC (Klebsiella pneumoniae [5]) [µg/mL]	MIC (Escherichia coli [7]) [µg/mL]	MIC (Escherichia coli [8]) [µg/mL]	MIC (Acinetobacter baumannii [9]) [µg/mL]	SMILES	selectivity ratio at 24 h [6]
1 (≈ 0.781 µM)	2 (≈ 1.56 µM)	0.5 (≈ 0.391 µM)	1 (≈ 0.781 µM)	0.5 (≈ 0.391 µM)	1 (≈ 0.781 µM)	8 (≈ 6.25 µM)	16 (≈ 12.5 µM)	CC[C@H](C)CCCCC(=O)N[C@@H](CCN)C(=O)N[C@H](C(=O)N[C@@H](CCN)C(=O)N[C@H]1CCNC(=O)[C@H]([C@@H](C)O)NC(=O)[C@H](CCN)NC(=O)[C@H](CCN)NC(=O)[C@H](CC(C)C)NC(=O)[C@@H](Cc2ccc(-c3ccccc3)cc2)NC(=O)[C@H](CCN)NC1=O)[C@@H](C)O	0.14
0.125 (≈ 0.111 µM)	8 (≈ 7.12 µM)	–	0.125 (≈ 0.111 µM)	0.125 (≈ 0.111 µM)	0.25 (≈ 0.222 µM)	32 (≈ 28.5 µM)	> 64	CC(C)C[C@@H]1NC(=O)[C@@H](Cc2ccccc2)NC(=O)[C@H](CCN)NC(=O)[C@@H](NC(=O)[C@H](CN)NC(=O)[C@@H](NC(=O)C[C@H](CN)Cc2ccccc2)[C@@H](C)O)CCNC(=O)[C@H]([C@@H](C)O)NC(=O)[C@H](CCN)NC(=O)[C@H](CCN)NC1=O ({GABA(3R-Bn)}-T[Dap][Dab][Dab][dF]L[Dab][Dab]T; lactam 3-C)	12
0.5 (≈ 0.447 µM)	32 (≈ 28.6 µM)	16 (≈ 14.3 µM)	0.5 (≈ 0.447 µM)	0.25 (≈ 0.224 µM)	0.25 (≈ 0.224 µM)	32 (≈ 28.6 µM)	> 64	CC(C)C[C@@H]1NC(=O)[C@@H](Cc2ccccc2)NC(=O)[C@H](CCN)NC(=O)[C@@H](NC(=O)[C@H](CN)NC(=O)[C@@H](NC(=O)[C@@H]2CNCCN2CC(C)C)[C@@H](C)O)CCNC(=O)[C@H]([C@@H](C)O)NC(=O)[C@H](CCN)NC(=O)[C@H](CCN)NC1=O	16.6
0.5 (≈ 0.419 µM)	4 (≈ 3.35 µM)	0.5 (≈ 0.419 µM)	0.125 (≈ 0.105 µM)	0.25 (≈ 0.209 µM)	0.125 (≈ 0.105 µM)	8 (≈ 6.7 µM)	4 (≈ 3.35 µM)	CC(C)C[C@@H]1NC(=O)[C@@H](Cc2ccc(-c3ccccc3)cc2)NC(=O)[C@H](CCN)NC(=O)[C@@H](NC(=O)[C@H](CN)NC(=O)[C@@H](NC(=O)[C@@H]2CNCCN2CC(C)C)[C@@H](C)O)CCNC(=O)[C@H]([C@@H](C)O)NC(=O)[C@H](CCN)NC(=O)[C@H](CCN)NC1=O	2.4
0.5 (≈ 0.419 µM)	1 (≈ 0.839 µM)	0.5 (≈ 0.419 µM)	0.25 (≈ 0.21 µM)	0.25 (≈ 0.21 µM)	0.25 (≈ 0.21 µM)	2 (≈ 1.68 µM)	0.5 (≈ 0.419 µM)	CC(C)C[C@@H]1CNC[C@@H](C(=O)N[C@H](C(=O)N[C@@H](CN)C(=O)N[C@H]2CCNC(=O)[C@H]([C@@H](C)O)NC(=O)[C@H](CCN)NC(=O)[C@H](CCN)NC(=O)[C@H](CC(C)C)NC(=O)[C@@H](Cc3ccc(-c4ccccc4)cc3)NC(=O)[C@H](CCN)NC2=O)[C@@H](C)O)C1	1.2
